The values below come from ChEMBL document CHEMBL1159009, “Anti-influenza virus effect of some propolis constituents and their analogues (esters of substituted cinnamic acids)” (J Nat Prod, 1992).

Data set [1] can be described thus: Toxicity in hen chorioallantoic membrane assessed as maximum tolerable concentration causing no morphological changes. The arrangement: species or system Gallus gallus. As to conditions: chicken, read-out: Activity. An outline of the steps: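 Surviving chorioallantoic membrane cultures (membranes only) from 11-13-day-old embryonated hen's eggs were exposed to increasing concentrations and followed for 72 h. MTC was the highest concentration causing no morphological changes in the CAM.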

The test system of data set [2] is Influenza A virus H3N2. Description: microbe, parasite or virus in culture. The format is functional, Influenza A virus (A/Hong Kong/1/1968(H3N2)), Chorioallantoic membrane. As to conditions: 48 h.
A further data set concerns Influenza A virus. Description: microbe, parasite or virus in culture. As to conditions: A/Puerto Rico/8/1934(H1N1), 48 h. Type of data set: functional, Chorioallantoic membrane.
Data set [3] concerns Influenza A virus H3N2. The format is functional, Influenza A virus (A/Hong Kong/1/1968(H3N2)), Chorioallantoic membrane.
In data set [4] the test system is Influenza A virus H3N2. The format is functional, Influenza A virus (A/Hong Kong/1/1968(H3N2)), Chorioallantoic membrane. This is another data set of the same source.
Data set [5] in a line: Toxicity in hen egg assessed as maximum tolerable concentration causing no morphological changes. As to conditions: chicken, read-out: Activity. Set-up: species or system Gallus gallus.
Data set [6] has as its system Influenza A virus H3N2. Briefly: Antiviral activity against influenza A virus (A/Hong Kong/1/1968(H3N2)) infected in hen eggs assessed as hemagglutinination titre level at 1 mg/ml. The format is functional. In a few lines: (§1)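 11-day-old embryonated hen's eggs received 0.2 ml of substance 1 h before infection with A/Hong Kong/1/68 (H3N2) from allantoic fluid. Read-out was the mean geometrical hemagglutination titer, compared with a virus control for each dose.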

Data set [7] concerns Influenza A virus H3N2. The format is functional, Influenza A virus (A/Hong Kong/1/1968(H3N2)), Chorioallantoic membrane. The source holds these as a separate data set.
For data set [8], the system named is Influenza A virus H3N2. Briefly: Antiviral activity against influenza A virus (A/Hong Kong/1/1968(H3N2)) infected in hen eggs assessed as hemagglutinination titre level at 5 mg/ml. The format is functional. In a few lines:
as §1

Data set [9] has as its system Influenza A virus H3N2. The format is functional, Influenza A virus (A/Hong Kong/1/1968(H3N2)), Chorioallantoic membrane. This is another data set of the same source.
Data set [10] deals with Influenza A virus H3N2. Type of data set: functional, Influenza A virus (A/Hong Kong/1/1968(H3N2)), Chorioallantoic membrane. This is another data set of the same source.
In data set [11] the test system is Influenza A virus H3N2. Briefly: Antiviral activity against influenza A virus (A/Hong Kong/1/1968(H3N2)) infected in hen eggs assessed as hemagglutinination titre level at 2.5 mg/ml. Type of data set: functional. In a few lines:
as §1

For data set [12], the system named is Influenza A virus H3N2. The format is functional, Influenza A virus (A/Hong Kong/1/1968(H3N2)), Chorioallantoic membrane. The source holds these as a separate data set.
In data set [13] the test system is Influenza A virus H3N2. The format is functional, Influenza A virus (A/Hong Kong/1/1968(H3N2)), Chorioallantoic membrane. The source holds these as a separate data set.

SMILES strings stand for the structures. Values after ≈ are worked out from the molar mass of the structure shown.

`COc1cc(/C=C/C(=O)OCCc2ccccc2)ccc1O`: the MNTC in [1] worked out at 50 µg/mL. Moreover, the MIC in the data set on Influenza A virus H3N2 [2] and in the data set on Influenza A virus was above 50 µg/mL in each case.
As for `O=C(/C=C/c1ccc(O)c(O)c1)OCc1ccccc1` [BENZYL CAFFEATE], the MNTC in data set [1] stood at 50 µg/mL. Besides, the figures for the MIC against Influenza A virus H3N2 [2] and against Influenza A virus were 25 µg/mL (≈ 92.5 µM) and above 50 µg/mL, respectively.
As to `CC(C)CCOC(=O)/C=C/c1ccc(O)c(O)c1`, the MNTC in [1] stood at 50 µg/mL. Further, the MIC in the data set on Influenza A virus H3N2 [2] and against Influenza A virus was 25 µg/mL (≈ 99.9 µM) throughout.
In the case of `O=C(/C=C/c1ccc(O)c(O)c1)OCCc1ccccc1` [CAFFEIC ACID PHENETHYL ESTER], the MNTC in data set [1] amounted to 50 µg/mL. In addition, the results for the MIC against Influenza A virus H3N2 [2] and against Influenza A virus were 25 µg/mL (≈ 87.9 µM) and 50 µg/mL (≈ 176 µM), respectively.
`COc1cc(/C=C/C(=O)OCc2ccccc2)ccc1O` [BENZYL FERULATE]: in data set [1], the MNTC was found to be 50 µg/mL. Moreover, the MIC with Influenza A virus H3N2 [2] and against Influenza A virus was above 50 µg/mL each time.
For the compound `COc1cc(/C=C/C(=O)OCCC(C)C)ccc1O` [ISOPENTYL FERULATE], the deltalog10CCID50 in the data set on Influenza A virus H3N2 [3] was 2; in the data set on Influenza A virus H3N2 [7] it was above 2.5; in the data set on Influenza A virus H3N2 [10] it was 2. Moreover, the log10CCID50 was 1.5 with Influenza A virus H3N2 [4], 3 in the data set with Influenza A virus H3N2 [9], 1.5 with Influenza A virus H3N2 [12] and below 1 with Influenza A virus H3N2 [13]. Also, the MNTC in [5] amounted to 10000 µg/mL; in [1] it was 400 µg/mL. Further, the Activity in the data set with Influenza A virus H3N2 [6] came to 9.4; in the data set on Influenza A virus H3N2 [8] it was 6.45; in the data set with Influenza A virus H3N2 [11] it was 7.35. Moreover, the MIC in the data set with Influenza A virus H3N2 [2] is 50 µg/mL (≈ 189 µM); in the data set with Influenza A virus, above 200 µg/mL.
